Measurements of several laboratories.
Compare with care: the assays were run in different laboratories.
Target: Wee1-like protein kinase (WEE1, Homo sapiens, UniProt P30291)

SMILES | observed | action | method | cells | tested at | endpoint | result
CN1CC(Oc2cnc(C#N)cc2-c2ccn3nc(NC(=O)C4CC4)cc3c2)C1 | enzyme activity | inhibitor |  |  | 1 µM | inhibition | 2%
O=C(O)[C@H]1[C@H](Cn2nnc3ccccc3c2=O)CC[C@@H]1C(=O)c1ccc(OCCC2CCOCC2)cc1 | cell-free assay |  | competition with immobilised ligand |  | 1 µM | remaining binding | 100%
Cc1ccc(NC(=O)c2ccc(CN3CCN(C)CC3)cc2)cc1Nc1nc(-c2cccnc2)cs1 | cell-free assay |  |  |  | 0.5 µM | remaining signal | 97%
Cc1cc(NC(=O)c2cccc3cc(-c4cccc5[nH]nc(N)c45)ccc23)ccc1F | enzyme activity | inhibitor |  |  | 0.1 µM | activity vs control | 97%
O=c1nc(-c2ccccn2)sc2ccccc12 | binding |  | competition with immobilised ligand |  | 1 µM | remaining binding | 100%
O=C1NC(=O)c2cc(Nc3ccc(F)cc3)c(Nc3ccc(F)cc3)cc21 | cell-free assay |  |  |  | 0.5 µM | remaining signal | 99.6%
CC(C)(C)c1nc2c(s1)c1nc(N)ncc1c1ccc(NS(=O)(=O)c3c(F)cccc3F)c(F)c12 | enzyme activity | inhibitor | radiometric |  | 1 µM | remaining activity | 87%
N#CCCc1ccc2c(c1)-c1[nH]c3ccc([N+](=O)[O-])cc3c1CC(=O)N2 | cell-free assay |  |  |  | 0.5 µM | remaining signal | 100%
CN(c1nccc(-c2cnn3ncccc23)n1)C1CC1 | binding |  |  |  | 1 µM | remaining binding | 100%
CC1=C(C#N)[C@@H](c2ccc3[nH]nc(C)c3c2)C(C#N)=C(c2ccc(Cl)cc2)N1 | cell-free assay |  | competition with immobilised ligand |  | 1 µM | remaining binding | 100%
CNc1cc(Oc2cc(C(=O)Nc3cc(N4CCN(C)CC4)cc(C(F)(F)F)c3)ccc2C)ncn1 | target engagement in cells | inhibitor | chemoproteomics | Huh-7 | 1 µM | inhibition | -10.9%
Nc1ncnc2occ(-c3ccc(NC(=O)Nc4cc(C(F)(F)F)ccc4F)cc3)c12 | cell-free assay | inhibitor |  |  | 20 µM | remaining signal | 17%
O=C(Nc1cnn(-c2csc(C(=O)NC3COC3)c2)c1)Nc1c(F)cccc1Cl | enzyme activity | inhibitor |  |  | 5 µM | remaining activity | 85.2%
Cc1ccc(Nc2nccc(N(C)c3ccc4c(C)n(C)nc4c3)n2)cc1S(N)(=O)=O | enzyme activity | inhibitor |  |  | 0.5 µM | remaining activity | 95.3%
CC(=O)N1CCC(c2ccc(C(=O)NC3=NCCN3)cc2C(F)(F)F)CC1 | cell-free assay |  | competition with immobilised ligand |  | 1 µM | remaining binding | 100%
Cc1cnc(NC2CCOCC2)nc1-n1cnc(C(=O)NC(CN)c2cc(F)cc(Cl)c2)c1 (stereo not shown) | enzyme activity | inhibitor | radiometric |  | 1 µM | remaining activity | 101%
